The species entered for test [1] is Canis familiaris. Description: Emetic activity in dogs given as total dose at which the animal vomits. Format: functional, Canis lupus familiaris. In short, it runs like this: (§1)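 Four female beagles (8–15 kg) with free access to food and water, not pretreated. Drug was infused iv at constant rate into the cephalic vein. The rate (k0) was set so that vomiting would be expected about 10 min after the start of infusion. The total dose infused at vomiting was recorded. Relative k0 is the compound's k0 divided by the apomorphine k0.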

Test [2] concerns Canis familiaris. Kind of test: Relative rate of administration of compound in dogs. The class given is functional, Canis lupus familiaris. In short, it runs like this: as §1
Test [3] is filed under the species Rattus norvegicus. Kind of test: Motor activity in reserpinized rats at the biochemical ED100 dose level expressed as accumulation counts per 60 min. Format: functional. The method in brief: (§2)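 Male Sprague–Dawley rats (200–350 g) pretreated with reserpine 10 mg/kg ip 6 h beforehand. Drugs in saline given sc at doses matching the biochemical ED50 and ED100 for the DA-synthesis decrease. Each rat was caged singly in a photocell motility meter right after dosing and counts were accumulated over 60 min, testing between 1 and 6 p.m. Means ± SEM, n = 3–4, compared by ANOVA then Student's t test.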

Test [4] is filed under the species Rattus norvegicus. Kind of test: Motor activity in reserpinized rats at the biochemical ED50 dose level expressed as accumulation counts per 60 min. The class given is functional. In short, it runs like this:
as §2

For test [5], the species on record is Rattus norvegicus. Description: Estimated dose giving an approximately maximal decrease of the DA synthesis rate. The class given is functional. In short, it runs like this: (§3)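 Male Sprague–Dawley rats (200–350 g) were reserpinized, then given the drug sc in saline at four to six dose levels. NSD 1015 (100 mg/kg ip) was given 30 min before death to block decarboxylase. DOPA accumulation was measured spectrophotometrically in the limbic system and striatum as an index of DA synthesis rate. ED50 and ED100 were read from separate dose–response curves for each brain area. Experiments ran 9–12 a.m.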

For test [6], the species on record is Rattus norvegicus. Description: Estimated dose giving a half-maximal decrease of the DA synthesis rate in the striatum of rat brain. Format: functional. The method in brief: as §3
The species entered for test [7] is Rattus norvegicus. Description: Estimated dose giving a half-maximal decrease of the DA synthesis rate in the limbic system of rat brain. Format: functional. In short, it runs like this: as §3
The species entered for test [8] is Canis familiaris. Kind of test: Total dose at which the animal vomits. Format: functional, Canis lupus familiaris. The method in brief: as §1
For the next test, the system named is Canis lupus familiaris. Description: Emetic activity in dogs by constant-rate intravenous infusion was measured.
The subject of test [9] is Rattus norvegicus. Description: Estimated dose giving an approximately maximal decrease of the DA synthesis rate; I = Inactive (>45 umol/kg). Format: functional, organism-based. In short, it runs like this: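 Male Sprague-Dawley rats (200–350 g) pretreated with reserpine. Compounds dissolved in saline and given sc at four to six dose levels. Aromatic L-amino acid decarboxylase inhibited with NSD 1015 (100 mg/kg ip, 30 min before death). Brain DOPA measured spectrophotometrically as an index of DA synthesis rate. Experiments run 9–12 a.m. Dose read from separate dose–response curves for each brain area.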

Test [10] deals with Rattus norvegicus. Kind of test: Estimated dose giving a half-maximal decrease of the DA synthesis rate in the limbic system of rat brain; I = Inactive (>45 umol/kg). The class given is functional, organism-based. The method in brief: as §3
For test [11], the system named is Rattus norvegicus. Description: Estimated dose giving a half-maximal decrease of the DA synthesis rate in the striatum of rat brain; I = Inactive (>45 umol/kg). Format: functional, organism-based. The method in brief: as §3

Active and inactive are the calls of the source.

As a reminder, the ED50 is the midpoint of the dose-response relation. For the compound `CCCN(CCC)C1Cc2ccc(O)cc2C1` (centres undefined), in the test filed under Canis familiaris [1], the TED stood at 247 nM/kg. The rel ko with Canis familiaris [2] is reported as 9.9. The Accumulation counts in the test listed under Rattus norvegicus [3] is reported as 89; in the test listed under Rattus norvegicus [4], 23. In addition, the ED100 in the test filed under Rattus norvegicus [5] is 6500 nM/kg. In addition, the ED50 was 1.44 µmol/kg in the test listed under Rattus norvegicus [6] and 1.25 µmol/kg in the test filed under Rattus norvegicus [7].

In the test filed under Canis familiaris [1], `CCCN(CCC)CC1Cc2cccc(O)c2C1` (centres undefined) came in with a TED of 292 nM/kg. Moreover, the rel ko in the test with Canis familiaris [2] was determined as 9.1. The Accumulation counts in the test filed under Rattus norvegicus [3] was determined as 89; in the test filed under Rattus norvegicus [4], 25. Further, the ED100 in the test listed under Rattus norvegicus [5] was 4500 nM/kg. Moreover, the 50% effective dose (ED50) in the test listed under Rattus norvegicus [6] was 0.96 µmol/kg; in the test listed under Rattus norvegicus [7], 0.67 µmol/kg.

Compound `CN1CCc2cccc3c2[C@H]1Cc1ccc(O)c(O)c1-3` [APOMORPHINE] came in with a TED in the test listed under Canis familiaris [8] of 32.3 nM/kg. Moreover, the Accumulation counts worked out at 64 in the test listed under Rattus norvegicus [3] and 24 in the test filed under Rattus norvegicus [4]. Moreover, in the test filed under Rattus norvegicus [5], the ED100 is 230 nM/kg. For the same compound, the figures for the ED50 in the test filed under Rattus norvegicus [6] and in the test listed under Rattus norvegicus [7] were 0.044 µmol/kg and 0.041 µmol/kg, respectively. The compound further displayed a rel ko in the test on Canis lupus familiaris of 1.

`CCCN(CCC)C1CCc2c(O)cccc2C1` (centres undefined) [5-OH-DPAT]: the TED in the test listed under Canis familiaris [8] was 4.7 nM/kg. Besides, the Accumulation counts in the test listed under Rattus norvegicus [3] was 76; in the test filed under Rattus norvegicus [4], 25. Further, the ED100 in the test filed under Rattus norvegicus [5] was 40 nM/kg. The ED50 in the test listed under Rattus norvegicus [6] was 0.009 µmol/kg; in the test listed under Rattus norvegicus [7], 0.011 µmol/kg.

Regarding `CCCN(CCC)C1CCCc2c(O)cccc2C1` (centres undefined), the ED100 result in the test on Rattus norvegicus [9] is “inactive”. For the same compound, the ED50 entry in the test with Rattus norvegicus [10] and with Rattus norvegicus [11] was “inactive” each time.

For `CCCN(CCC)C1Cc2cccc(O)c2C1` (centres undefined), the TED in the test filed under Canis familiaris [8] came out at 25 nM/kg. Also, the Accumulation counts in the test filed under Rattus norvegicus [3] is on record as 108; in the test listed under Rattus norvegicus [4] it was 13. Also, the ED100 in the test filed under Rattus norvegicus [5] is 350 nM/kg. The ED50 in the test filed under Rattus norvegicus [6] was 0.063 µmol/kg; in the test listed under Rattus norvegicus [7], 0.059 µmol/kg.

As to `CCCN(CCC)CC1CCc2c(O)cccc2C1` (centres undefined), in the test on Rattus norvegicus [9], the ED100 result is “inactive”. Also, the ED50 entry in the test with Rattus norvegicus [10] and in the test with Rattus norvegicus [11] was “inactive” each time.

(Values after ChEMBL document CHEMBL1121814, “Monophenolic 2-(dipropylamino)indans and related compounds: central dopamine-receptor stimulating activity” (1981).)
